This note sets out measurements from ChEMBL document CHEMBL1681740, “Quinolizidinone carboxylic acid selective M1 allosteric modulators: SAR in the piperidine series” (Bioorg Med Chem Lett, 2011).

Substitutions are numbered along the chain they refer to. Activity calls are given as the source filed them. The rule behind the calls is not given here. Bounds are passed on as bounds.

Data set [1] deals with Mus musculus. In words: Antiamnesic activity against in contextual fear conditioning B6SJL mouse modle assessed as reversal of scopolamine-induced episodic memory deficit in at 10 mg/kg. Type of data set: functional, organism-based. More on the design: dose 10 mg/kg. Put shortly:
(§1)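 Contextual fear conditioning model of episodic memory in B6SJL mice; scopolamine-induced deficit; test agents given at 3, 10 and 30 mpk; read-out is reversal of the scopolamine deficit.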

The target in data set [2] is T1, Muscarinic acetylcholine receptor M1 (Homo sapiens) (UniProt P11229).
T1 sequence (whole entry): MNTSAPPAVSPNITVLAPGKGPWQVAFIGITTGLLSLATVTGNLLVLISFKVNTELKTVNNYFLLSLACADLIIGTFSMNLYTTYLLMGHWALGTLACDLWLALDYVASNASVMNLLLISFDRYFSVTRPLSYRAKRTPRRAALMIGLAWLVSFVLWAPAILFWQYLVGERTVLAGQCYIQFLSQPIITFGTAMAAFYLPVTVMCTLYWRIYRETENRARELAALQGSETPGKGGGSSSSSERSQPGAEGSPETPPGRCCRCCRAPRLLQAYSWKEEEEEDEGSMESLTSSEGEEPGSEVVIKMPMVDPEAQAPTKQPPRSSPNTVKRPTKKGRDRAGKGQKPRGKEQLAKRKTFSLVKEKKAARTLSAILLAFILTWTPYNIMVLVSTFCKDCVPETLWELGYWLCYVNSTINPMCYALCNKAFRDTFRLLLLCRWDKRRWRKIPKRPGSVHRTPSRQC
The experiment in a line: Positive allosteric modulation at human muscarinic M1 receptor expressing CHO cells assessed as potentiation of acetylcholine-induced calcium mobilization by FLIPR assay. It is filed as functional, cell-based. Put shortly: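 CHO cells expressing human M1 receptor. Inflection point determined in the presence of an EC20 concentration of acetylcholine. Mean of at least two experiments; interassay variability ±30%.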

Data set [3] can be described thus: Plasma protein binding in rat. The following applies: read-out: PPB (converted). It is filed as ADME, cell-free.
The nature of data set [4]: Plasma protein binding in human. Type of data set: ADME, cell-free. The conditions noted are these: read-out: PPB (converted).
A short description of data set [5]: Distribution coefficient, log D of the compound. It is filed as physicochemical. The conditions noted are these: octanol/water.
The target in data set [6] is T1, Muscarinic acetylcholine receptor M1 (Homo sapiens). In words: Positive allosteric modulation at human muscarinic M1 receptor expressing CHO cells assessed as potentiation of acetylcholine-induced calcium mobilization at 0.1 to 1 uM by FLIPR assay. Type of data set: functional, cell-based. Put shortly:
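Human M1-expressing CHO cells; calcium mobilization read-out. Acetylcholine dose–response curves run with modulator at rising concentrations from 0.1 to 1 μM; fold potentiation taken from the leftward shift of the curve.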
In general terms: Calcium assays in cells follow changes in intracellular calcium, usually with a dye or a luminescent sensor.

For the next data set, the system named is Brain. The experiment in a line: Drug uptake in Sprague-Dawley rat brain at 10 mg/kg, po. Type of data set: ADME, organism-based. The following applies: in vivo, read-out: Drug uptake. More on the design: dose 10 mg/kg, route oral. Put shortly: (§2)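 Sprague-Dawley rats dosed orally at 10 mg/kg in 0.5% methocel. Drug levels measured by bioanalysis of plasma, brain and CSF; brain/plasma ratio derived from these. Interanimal variability under 20%.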

Data set [7] relates to Mus musculus. The experiment in a line: Antiamnesic activity against in contextual fear conditioning B6SJL mouse modle assessed as reversal of scopolamine-induced episodic memory deficit in at 3 mg/kg. It is filed as functional, organism-based. More on the design: dose 3 mg/kg. In short, it runs like this:
as §1

Data set [8] in a line: Ratio of drug uptake in CSF to fraction unbound in plasma in rat. It is filed as ADME, cell-free. Put shortly:
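Sprague-Dawley rats, oral 10 mg/kg in 0.5% methocel. CSF level divided by unbound plasma level, with unbound plasma derived using rat plasma protein binding values.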

Data set [9] deals with Plasma. In words: Plasma concentration in Sprague-Dawley rat at 10 mg/kg, po. Type of data set: ADME, organism-based. More on the design: dose 10 mg/kg, route oral. The following applies: in vivo. In short, it runs like this:
as §2

The nature of data set [10]: Drug uptake in Sprague-Dawley rat CSF at 10 mg/kg, po. Type of data set: ADME, organism-based, Cerebrospinal fluid. Also on record: dose 10 mg/kg, route oral. The conditions noted are these: in vivo, read-out: Drug uptake. Put shortly: as §2
A short description of data set [11]: Ratio of drug uptake in brain to plasma in Sprague-Dawley rat at 10 mg/kg, po. Type of data set: ADME, organism-based. Also on record: dose 10 mg/kg, route oral. The conditions noted are these: read-out: BPR. Put shortly:
as §2

The subject of data set [12] is Plasma. In words: Plasma concentration in B6SJL mouse at 30 mg/kg. Type of data set: ADME, organism-based. More on the design: dose 30 mg/kg. The following applies: in vivo. Put shortly: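 Plasma drug levels in B6SJL mice measured after 30 mpk dosing in the contextual fear conditioning study.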
Data set [13] concerns Mus musculus. In words: Antiamnesic activity against in contextual fear conditioning B6SJL mouse modle assessed as reversal of scopolamine-induced episodic memory deficit in at 30 mg/kg. It is filed as functional, organism-based. Also on record: dose 30 mg/kg. Put shortly:
as §1

For data set [14], the target named is Voltage-gated inwardly rectifying potassium channel KCNH2 (Homo sapiens, UniProt Q12809). In words: Binding affinity to human ERG at <1 uM.
Chain of Voltage-gated inwardly rectifying potassium channel KCNH2 (Q12809 whole entry): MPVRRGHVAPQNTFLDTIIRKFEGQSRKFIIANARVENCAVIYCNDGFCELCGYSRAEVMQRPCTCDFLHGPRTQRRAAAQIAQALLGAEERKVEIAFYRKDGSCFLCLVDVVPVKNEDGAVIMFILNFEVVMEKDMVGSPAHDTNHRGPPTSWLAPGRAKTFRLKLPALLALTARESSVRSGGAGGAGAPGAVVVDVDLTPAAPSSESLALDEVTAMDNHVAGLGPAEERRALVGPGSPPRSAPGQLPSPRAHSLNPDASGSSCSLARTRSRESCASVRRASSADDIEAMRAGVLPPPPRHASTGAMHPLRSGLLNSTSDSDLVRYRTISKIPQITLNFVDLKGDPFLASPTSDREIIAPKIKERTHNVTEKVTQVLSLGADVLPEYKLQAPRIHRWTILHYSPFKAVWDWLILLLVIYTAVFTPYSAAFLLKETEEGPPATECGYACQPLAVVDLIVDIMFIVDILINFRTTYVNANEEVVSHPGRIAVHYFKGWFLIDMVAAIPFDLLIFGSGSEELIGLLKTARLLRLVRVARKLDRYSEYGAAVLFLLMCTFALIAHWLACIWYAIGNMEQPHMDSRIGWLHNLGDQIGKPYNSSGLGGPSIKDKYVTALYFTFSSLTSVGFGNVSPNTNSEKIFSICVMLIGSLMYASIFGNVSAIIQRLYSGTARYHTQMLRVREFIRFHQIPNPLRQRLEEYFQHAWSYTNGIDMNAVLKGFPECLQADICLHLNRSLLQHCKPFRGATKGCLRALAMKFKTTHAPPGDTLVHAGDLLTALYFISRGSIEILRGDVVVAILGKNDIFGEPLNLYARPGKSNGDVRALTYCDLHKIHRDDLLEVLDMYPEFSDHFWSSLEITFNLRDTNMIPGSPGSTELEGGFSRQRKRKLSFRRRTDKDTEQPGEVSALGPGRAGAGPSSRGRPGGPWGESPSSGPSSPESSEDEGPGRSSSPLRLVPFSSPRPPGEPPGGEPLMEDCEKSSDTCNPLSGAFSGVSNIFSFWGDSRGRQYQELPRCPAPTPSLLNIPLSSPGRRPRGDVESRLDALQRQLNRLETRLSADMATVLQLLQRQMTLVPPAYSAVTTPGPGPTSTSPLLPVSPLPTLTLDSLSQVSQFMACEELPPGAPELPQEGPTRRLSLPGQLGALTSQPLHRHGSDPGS
The nature of data set [15]: Ratio of drug uptake in CSF to fraction unbound in plasma in wild type CF-1 mouse after 30 mins. It is filed as ADME, cell-free. The conditions noted are these: 0.5 h. In short, it runs like this: (§3)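 CF-1 mice, wild type and P-gp knockout, were treated with the compound. Plasma and CSF were collected 30 minutes after treatment. The value is the CSF concentration divided by the unbound plasma concentration (CSF/U plasma ratio), reported separately for each genotype.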

Data set [16] can be described thus: Ratio of drug uptake in CSF to fraction unbound in plasma in P-gp knock out CF-1 mouse after 30 mins. Type of data set: ADME, cell-free. The following applies: 0.5 h. In short, it runs like this: as §3
In data set [17] the target is T2, Muscarinic acetylcholine receptor M1 (Rattus norvegicus) (UniProt P08482).
T2 sequence (whole entry): T1 sequence (whole entry) with A5V, T254S, P309S, R320K, A337G, I413V
In words: Positive allosteric modulation at rat muscarinic M1 receptor.

For orientation: logD means lipophilicity at a set pH, counting ionised and neutral species. Consider `O=C(O)c1cc(CN2CCc3cc(Cl)ccc3C2)c2ccccn2c1=O`, for which the result in the data set on Mus musculus [1], in the data set on Mus musculus [7] and in the data set on Mus musculus [13] was inactive. The IP in data set [2] stood at 0.33 µM. Besides, the values for the fraction unbound in data set [3] and in [4] were 0.04 and 0.02, respectively. In [5], this molecule gave a logD of 2.37. Also, the outcome in data set [6] was Active. Moreover, the concentration in the data set with Brain turned out to be 3690 nM; in the data set with Plasma [9] it was 4240 nM; in [10], 86 nM; with Plasma [12], 16000 nM. Also, in data set [8], the Ratio was determined as 0.63. Also, in data set [11], the Kp was 0.86.

For `O=C(O)c1cc(CN2CCC(n3cnc4ccccc43)CC2)c2ccccn2c1=O`, the IP in [2] was 0.55 µM. Further, the fraction unbound is 0.24 in data set [3] and 0.21 in data set [4]. Moreover, the logD in [5] was 0.92.

For the molecule `O=C(O)c1cc(CN2CCC(c3nc4ccccc4[nH]3)CC2)c2ccccn2c1=O`, the IP in [2] was 0.12 µM. The results for the fraction unbound in [3] and in [4] were 0.23 and 0.18, respectively. This molecule came in with a concentration with Plasma [9] of 132 nM.

On to `O=C(O)c1cc(CN2CCc3ccccc3C2c2ccncc2)c2ccccn2c1=O` (centres undefined), for which, in data set [2], the IP was found to be 0.053 µM. Besides, the fraction unbound is 0.06 in data set [3] and 0.04 in data set [4]. The results for the concentration (in the data set with Brain; in the data set on Plasma [9]; in data set [10]) were 1340 nM, 9780 nM and 230 nM, respectively. Moreover, in data set [8], the Ratio came out at 0.37. Moreover, the Kp in data set [11] was determined as 0.14. In data set [14], the outcome was Active.

As to `Cc1ccc(C2CCN(Cc3cc(C(=O)O)c(=O)n4ccccc34)CC2)cc1`, the result with Mus musculus [1], in the data set with Mus musculus [7] and with Mus musculus [13] was inactive. The IP came to 1.7 µM in data set [2] and 760 nM in data set [17]. Also, the figures for the fraction unbound in data set [3] and in [4] were 0.11 and 0.09, respectively. Moreover, the logD in data set [5] worked out at 2.97. Further, the outcome in data set [6] was Active. For the same molecule, the concentration worked out at 5780 nM in the data set with Brain, 915 nM in the data set on Plasma [9], 28 nM in data set [10] and 31000 nM with Plasma [12]. The Ratio was 0.7 in [8], 0.37 in [15] and 0.42 in [16]. Besides, in data set [11], the Kp worked out at 6.

Consider `O=C(O)c1cc(CN2CCC(n3nnc4ccccc43)CC2)c2ccccn2c1=O`, for which the IP in data set [2] stood at 6 µM.

On to `Cc1ccc2c(c1)CCN(Cc1cc(C(=O)O)c(=O)n3ccccc13)C2`, for which, in data set [2], the IP worked out at 1.1 µM.

With `O=C(O)c1cc(CN2CCC(c3ccccc3F)CC2)c2ccccn2c1=O`, the IP in data set [2] was 1.7 µM.

As for `O=C(O)c1cc(CN2CCc3cnccc3C2)c2ccccn2c1=O`, the IP in [2] was 0.9 µM.

For the molecule `O=C(O)c1cc(CN2CCC(c3cccnc3F)CC2)c2ccccn2c1=O`, the IP in data set [2] turned out to be 0.84 µM.

As to `O=C(O)c1cc(CN2CCc3ccccc3C2C2CCCCC2)c2ccccn2c1=O` (centres undefined), the IP in [2] is over 100 µM.

With `O=C(O)c1cc(CN2CCc3ccccc3C2c2cccs2)c2ccccn2c1=O` (centres undefined), the IP in data set [2] came out at 0.6 µM.

On to `O=C(O)c1cc(CN2CCC(c3cccc(F)c3)CC2)c2ccccn2c1=O`, for which the IP in data set [2] amounted to 1.5 µM.

As for `N#Cc1ccc(N2CCN(Cc3cc(C(=O)O)c(=O)n4ccccc34)CC2)cc1`, the IP in data set [2] was 0.52 µM. For the same molecule, the Ratio in data set [8] stood at 0.42.

In the case of `O=C(O)c1cc(CN2CCC(c3ccncn3)CC2)c2ccccn2c1=O`, the IP in data set [2] turned out to be 4.3 µM.
